From ChEMBL document CHEMBL4392826, “Prototyping kinase inhibitor-cytotoxin anticancer mutual prodrugs activated by tumour hypoxia: A chemical proof of concept study” (Bioorg Med Chem Lett, 2019) come the findings set out here.

Series [1] relates to SW-620. The experiment in a line: Cytotoxicity against human SW620 cells incubated for 4 hrs under aerobic condition followed by compound washout and measured after 5 days by SRB assay. Format: cell-based. An outline of the steps: (§1)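 Antiproliferative IC50 in MDA-MB-468 triple-negative breast or SW620 colon cancer cells, exposed under aerobic or anoxic conditions; mean ± std dev, n = 3.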

For series [2], the system named is SW-620. The series can be described thus: Selectivity ratio of IC50 for human SW620 cells under aerobic condition to IC50 for human SW620 cells under hypoxic condition. The method, boiled down:
(§2)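 Hypoxic cytotoxicity ratio: aerobic IC50 divided by anoxic IC50 in the same cell line (MDA-MB-468 or SW620).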

Series [3] concerns MDA-MB-468. The series can be described thus: Selectivity ratio of IC50 for human MDA-MB-468 cells under aerobic condition to IC50 for human MDA-MB-468 cells under hypoxic condition. The method, boiled down: as §2
Series [4] has as its system MDA-MB-468. The series can be described thus: Cytotoxicity against human MDA-MB-468 cells incubated for 4 hrs under hypoxic condition followed by compound washout and measured after 5 days by SRB assay. Format: functional, cell-based. The method, boiled down: as §1
A general note: Sulforhodamine B stains cellular protein and so reports cell mass.

Series [5] has as its system SW-620. The experiment in a line: Cytotoxicity against human SW620 cells incubated for 4 hrs under hypoxic condition followed by compound washout and measured after 5 days by SRB assay. Format: functional, cell-based. An outline of the steps: as §1
The subject of series [6] is MDA-MB-468. The experiment in a line: Cytotoxicity against human MDA-MB-468 cells incubated for 4 hrs under aerobic condition followed by compound washout and measured after 5 days by SRB assay. Format: cell-based. The method, boiled down:
as §1

Series [7] in a line: Electrochemical behavior of the compound assessed as one-elctron reduction potential at 50 uM in pH 7 deaerated phosphate buffered by pulse radiolysis.
Series [8] is described as follows: Ratio of test compound IC50 to floxuridine IC50 for human MDA-MB-468 cells incubated for 4 hrs under aerobic condition followed by compound washout and measured after 5 days by SRB assay. Type of series: ADME, cell-based. The settings on record: read-out: Ratio IC50. An outline of the steps: (§3)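 Deactivation ratio: aerobic antiproliferative IC50 of the prodrug divided by aerobic IC50 of the parent cytotoxin control (floxuridine). IC50 values were means ± std dev, n = 3, determined in MDA-MB-468 triple-negative breast or SW620 colon cancer cells.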

Series [9] is described as follows: Ratio of test compound IC50 to floxuridine IC50 for human SW620 cells incubated for 4 hrs under aerobic condition followed by compound washout and measured after 5 days by SRB assay. Format: ADME, cell-based, SW-620. The settings on record: read-out: Ratio IC50. The method, boiled down:
as §3

A short description of series [10]: Electrochemical behavior of the compound assessed as one-elctron reduction potential at 0.42 uM in tert-butanol by pulse radiolysis.
Series [11] is described as follows: Ratio of test compound IC50 to melphalan IC50 for human SW620 cells incubated for 4 hrs under aerobic condition followed by compound washout and measured after 5 days by SRB assay. Format: ADME, cell-based, SW-620. The settings on record: read-out: Ratio IC50. An outline of the steps:
(§4)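 Deactivation ratio: aerobic IC50 of the prodrug divided by the aerobic IC50 of the parent control cytotoxin, in the same cell line (MDA-MB-468 or SW620).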

Series [12] can be described thus: Aqueous solubility of the compound. Format: physicochemical. Conditions: buffer.
A short description of series [13]: Ratio of test compound IC50 to melphalan IC50 for human MDA-MB-468 cells incubated for 4 hrs under aerobic condition followed by compound washout and measured after 5 days by SRB assay. Format: ADME, cell-based. The settings on record: read-out: Ratio IC50. The method, boiled down:
as §4

What is called IC50 is the midpoint of a concentration-inhibition curve. Low values mean inhibition by little substance, high ones a need for much substance. Take `N[C@@H](Cc1ccc(N(CCCl)CCCl)cc1)C(=O)O` [MELPHALAN]: the IC50 with SW-620 [1] turned out to be 1.81 µM; in the series on MDA-MB-468 [4], 0.81 µM; in the series with SW-620 [5] it was 1.22 µM; with MDA-MB-468 [6], 1 µM. The “Ratio IC50” value in the series with SW-620 [2] stood at 1.5; in the series with MDA-MB-468 [3], 1.2.
For the molecule `Nc1n[n+]([O-])c2ccccc2[n+]1[O-]` [TIRAPAZAMINE], the IC50 with SW-620 [1] came to 91 µM; with MDA-MB-468 [4], 1.3 µM; in the series on SW-620 [5], 1.2 µM; with MDA-MB-468 [6], 105 µM. In addition, the “Ratio IC50” value with SW-620 [2] is on record as 76; with MDA-MB-468 [3], 81.
On to `Cc1cc(C)c(/C=C(\C(=O)OC[C@H]2O[C@@H](n3cc(F)c(=O)[nH]c3=O)C[C@@H]2O)c2ccccc2[N+](=O)[O-])[nH]1`, for which the Activity in series [7] was -509 mV. Moreover, the selectivity ratio at 4 h is 3.1 in [8] and 19.4 in series [9]. Moreover, the IC50 amounted to 18.7 µM with SW-620 [1], 248 µM in the series on MDA-MB-468 [4], 14 µM in the series with SW-620 [5] and 83.9 µM in the series on MDA-MB-468 [6]. Further, the “Ratio IC50” value was 1.3 with SW-620 [2] and <1 in the series on MDA-MB-468 [3].
Consider `Cn1c(COP(=O)(NCCBr)NCCBr)cnc1[N+](=O)[O-]` [EVOFOSFAMIDE], for which the IC50 stood at 20.6 µM with SW-620 [1], 0.0062 µM with MDA-MB-468 [4], 0.052 µM in the series on SW-620 [5] and 4.4 µM in the series on MDA-MB-468 [6]. The entries for the “Ratio IC50” value with SW-620 [2] and in the series on MDA-MB-468 [3] were 396 and 710, respectively.
For the molecule `Cc1cc(C)c(/C=C(\C(=O)Nc2ccc(N(CCO)CCO)cc2)c2ccccc2[N+](=O)[O-])[nH]1`, the Activity in series [10] was -550 mV.
With `O=c1[nH]c(=O)n([C@H]2C[C@H](O)[C@@H](CO)O2)cc1F` [FLOXURIDINE], the IC50 in the series on SW-620 [1] was 0.96 µM; with MDA-MB-468 [4], 45.5 µM; in the series on SW-620 [5], 1.48 µM; in the series with MDA-MB-468 [6], 27.4 µM. The “Ratio IC50” value in the series on SW-620 [2] and in the series with MDA-MB-468 [3] was <1 in each case.
Take `Cc1cc(C)c(/C=C(\C(=O)Nc2ccc(N(CCCl)CCCl)cc2)c2ccccc2[N+](=O)[O-])[nH]1`: the selectivity ratio at 4 h in series [11] was found to be 6.3; in series [13], 8.3. Further, the solubility result in series [12] is “Insoluble”. The half-maximal inhibitory concentration (IC50) in the series on SW-620 [1] came out at 11.5 µM; in the series on MDA-MB-468 [4], 7.38 µM; in the series with SW-620 [5] it was 12.7 µM; in the series on MDA-MB-468 [6], 8.31 µM. Besides, the “Ratio IC50” value with SW-620 [2] was <1; in the series with MDA-MB-468 [3] it was 1.1.
